The nature of assay [1]: Inhibition of MERS-CoV spike protein-mediated cell-cell fusion in 293T/MERS/EGPF cells assessed as reduction in cell fusion incubated for 4 hrs by inverted fluorescence microscopy. Format: cell-based, Middle East respiratory syndrome-related coronavirus. Put shortly:
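Huh-7 cells expressing DPP4 plated 5 × 10^4/well, 5 h at 37 °C; serially diluted peptide added, then 293T cells carrying MERS-CoV S and EGFP (or EGFP-only control cells), 1 × 10^4/well. After 4 h coculture at 37 °C, fused and unfused effector cells counted by fluorescence microscopy.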

In assay [2] the test system is Influenza A virus. Briefly: Antiviral activity against influenza A virus Hong Kong/8/1968(H3N2) infected in HEK293T cells assessed as inhibition of viral replicon activity incubated for 30 hrs by dual-Glo luciferase assay. The settings on record: HEK-293T. The class given is functional, organism-based. In a few lines: (§1)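 HEK293T cells (2.5 × 10^4/well) transfected with plasmids for NP, PB1, PB2, PA plus p0LN-S-Luc firefly and pRL-SV40 Renilla reporters; serially diluted compound added 6 h post-transfection, luciferase read after 30 h by Dual-Glo. Activity = firefly/Renilla ratio; % inhibition normalized to positive and negative controls, curve-fitted; three independent measurements.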

The test system of assay [3] is Influenza A virus. Description: Antiviral activity against influenza A virus assessed as inhibition of viral replicon activity up to 100 uM incubated for 30 hrs by firefly luciferase reporter gene assay. The class given is functional, organism-based. Put shortly:
as §1
(A replicon is a self-replicating genome or part of one, used to study replication in cells.)

Assay [4] concerns Influenza A virus. Briefly: Binding affinity to influenza A virus hemagglutinin 2 synthetic peptide N66 at 75 uM incubated for 30 mins by Coomassie blue R250 staining based native polyacrylamide gel electrophoresis method. In a few lines: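 Equimolar mix with N66 (150 μM each) in sodium acetate/phosphate/NaCl pH 5.0, 30 min at 30 °C; neutralized with 200 mM Tris pH 8.5, diluted 1:1 in Tris-glycine sample buffer, run on 15% Tris-glycine gel, running buffer pH 8.8 (90 V then 150 V, 2.5 h); Coomassie R250 stain.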

Assay [5] has as its system Influenza A virus. Description: Binding affinity to influenza A virus hemagglutinin 2 synthetic peptide N66 assessed as changes in alpha-helical structures at 10 uM at pH 5 by CD spectroscopy. In a few lines:
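Peptides at 10 μM final. HR1P incubated with test peptide 30 min at 25 °C in 10 mM phosphate, pH 7.4; N66 30 min at 30 °C in 10 mM sodium acetate/10 mM sodium phosphate/150 mM NaCl, pH 5.0; measured at 25 °C. Mean residue ellipticity; helicity from −33000 deg cm2 dmol−1 = 100%.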

Assay [6] deals with Influenza A virus. Briefly: Binding affinity to influenza A virus hemagglutinin 2 synthetic peptide N66 assessed as melting temperature at 10 uM at pH 5 by CD spectroscopy. In a few lines: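 Thermal unfolding by CD at 222 nm, 10–90 °C at 2 °C/min. Samples held 10 μM peptide: for HR1P in 10 mM phosphate pH 7.4; for N66 in 10 mM sodium acetate with 10 mM sodium phosphate and 150 mM NaCl, pH 5.0.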

The subject of assay [7] is Middle East respiratory syndrome-related coronavirus. Briefly: Binding affinity to MERS-CoV spike protein synthetic peptide HR1P at pH 7.4 by sedimentation velocity analysis. Put shortly:
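Complexes at 150 μM final: with HR1P 30 min at 25 °C in 10 mM phosphate pH 7.4; with N66 30 min at 30 °C in sodium acetate/phosphate/NaCl pH 5.0. Sedimentation velocity at 280 nm, 3000 then 60000 rpm, 25 °C; c(s) distribution and molecular weight derived.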

pEC50: −log10 of the molar value. Active and inactive are the calls of the source. No cut-off for these calls is given here. Where a SMILES comes first, the peptide text is derived from it. [ ]: non-standard residue; d: D form. The star is where a group is joined. Palmitoyl = CCCCCCCCCCCCCCCC(=O)*; βAla = NCCC(=O)O

With `CCCCCCCCCCCCCCCC(=O)NCCCC[C@H](NC(=O)CCNC(=O)[C@H](CCCCN)NC(=O)[C@H](CCCCN)NC(=O)[C@H](CCC(N)=O)NC(=O)[C@@H](NC(=O)[C@H](CCC(=O)O)NC(=O)[C@H](CCC(=O)O)NC(=O)[C@@H](NC(=O)[C@H](CCCCN)NC(=O)[C@H](CCCCN)NC(=O)[C@H](CCC(N)=O)NC(=O)[C@@H](NC(=O)[C@H](CCC(=O)O)NC(=O)[C@H](CCC(=O)O)NC(=O)[C@@H](NC(=O)[C@H](CCCCN)NC(=O)[C@H](CCCCN)NC(=O)[C@H](CCC(N)=O)NC(=O)[C@@H](NC(=O)[C@H](CCC(=O)O)NC(=O)[C@H](CCC(=O)O)NC(=O)[C@@H](NC(=O)[C@H](CCCCN)NC(=O)[C@H](CCCCN)NC(=O)[C@H](CCC(N)=O)NC(=O)[C@@H](NC(=O)[C@H](CCC(=O)O)NC(=O)[C@H](CCC(=O)O)NC(=O)[C@@H](NC(=O)[C@H](CCCCN)NC(=O)[C@H](CCCCN)NC(=O)[C@H](CCC(N)=O)NC(=O)[C@@H](NC(=O)[C@H](CCC(=O)O)NC(=O)[C@H](CCC(=O)O)NC(=O)[C@@H](NC(C)=O)[C@@H](C)CC)[C@@H](C)CC)[C@@H](C)CC)[C@@H](C)CC)[C@@H](C)CC)[C@@H](C)CC)[C@@H](C)CC)[C@@H](C)CC)[C@@H](C)CC)[C@@H](C)CC)C(N)=O` (Ac-IEEIQKKIEEIQKKIEEIQKKIEEIQKKIEEIQKK[βAla]K(Palmitoyl)-NH2), the pEC50 (in general, the negative decadic logarithm of the EC50, by convention in mol/L) in assay [1] was 6.96; in assay [2] it was 6.15. For the same molecule, in assay [3], the inhibition entry is “inactive”. Further, the result in assay [4], in assay [5] and in assay [7] was Active. The Tm in assay [6] is 83.1 °C.
